Laboratory results from publication PMC3124385 (Clinical pharmacology and therapeutics, 2011).
Like-named read-outs stand apart in the source and are kept apart here. Starred links: 1 amine or outer side, 2 acyl side, 3 side chain; linkers in the order of their positions; H or OH if unused. Positions of bridges follow the written chain, without caps; N, C: chain ends. Non-standard residues stand in square brackets, D forms with d. Residues, ends and D or L forms follow the SMILES beside them. *: point of attachment. pTerphenylCO(4''-OnC5H11) = CCCCCOc1ccc(-c2ccc(-c3ccc(C(=O)*)cc3)cc2)cc1; Orn(4R-OH,5R-OH) = O=C([C@H](C[C@@H](O)[C@@H](O)N[*:3])N[*:1])[*:2]; hTyr(3S-OH,4S-OH) = N[C@H](C(=O)O)[C@H](O)[C@@H](O)c1ccc(O)cc1; Pro(3S-OH,4S-Me) = C[C@H]1CN[C@H](C(=O)O)[C@H]1O; Hyp = O=C(O)[C@@H]1C[C@@H](O)CN1

Tests used:
[1] = type: in vivo, human; settings: for C24 LD, trough (24 h) concentration after the loading dose / Cmax LD, maximum concentration after loading dose: after 3 mg/kg IV loading dose, day 1, plasma LC-MS/MS
Summary of the method: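 IV infusion over 60 min (≤1.1 mg/min): 3 mg/kg loading dose day 1, then 1.5 mg/kg daily up to day 5. Infants got a 20% alcohol-based form and neonates an alcohol-free water-for-injection form. Venous plasma drawn day 1 (predose, end-infusion, 20–24 h) and days 3–5 (predose to 18–24 h), kept at −80°C, assayed by LC-MS/MS (0.05–20.0 μg/ml). Noncompartmental analysis of doses 3–5; AUC by linear trapezoidal rule; CL = dose/AUC.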

[2] = Safety: adverse events and clinical laboratory tests in infants and neonates; type: in vivo, human
[3] = ref [12], cited from earlier work
[4] = ref [10], cited from earlier work
[5] = tested on: cytochrome P450 enzymatic system; settings: ref [10]; cited from earlier work

Structure (SMILES): CCCCCOc1ccc(-c2ccc(-c3ccc(C(=O)N[C@H]4C[C@@H](O)[C@@H](O)NC(=O)[C@@H]5[C@@H](O)[C@@H](C)CN5C(=O)[C@H]([C@@H](C)O)NC(=O)[C@H]([C@H](O)[C@@H](O)c5ccc(O)cc5)NC(=O)[C@@H]5C[C@@H](O)CN5C(=O)[C@H]([C@@H](C)O)NC4=O)cc3)cc2)cc1 [anidulafungin, Anidulafungin] ({pTerphenylCO(4''-OnC5H11)}-[Orn(4R-OH,5R-OH)]T[Hyp][hTyr(3S-OH,4S-OH)]T[Pro(3S-OH,4S-Me)]; lactam 1-C)
- drug accumulation after multiple anidulafungin doses ([1]; comparing trough concentrations after the loading dose and those obtained after multiple doses): not apparent
- Cmax ([1]; human, plasma, iv, 1.5 mg/kg): 4200 ng/mL
- Cmax ([1]; human, plasma, iv, 3 mg/kg): 5000 ng/mL
- level at 24 h ([1]; human, plasma, iv, 3 mg/kg): 2100 ng/mL
- trend in weight-adjusted clearance (CLss) with changes in postmenstrual age ([1]; scatter plot, Figure 3, neonates and infants): No trend was observed
- C24 LD, trough (24 h) concentration after the loading dose ([1]; subject 4, neonate): 2.1 µg/mL
- Cmax LD, maximum concentration after loading dose ([1]; subject 4, neonate): 4000 ng/mL
- C24 LD, trough (24 h) concentration after the loading dose ([1]; subject 6, neonate): 3.2 µg/mL
- Cmax LD, maximum concentration after loading dose ([1]; subject 6, neonate): 5900 ng/mL
- C24 LD, trough (24 h) concentration after the loading dose ([1]; subject 8, neonate): 1.9 µg/mL
- Cmax LD, maximum concentration after loading dose ([1]; subject 8, neonate): 4900 ng/mL
- C24 LD, trough (24 h) concentration after the loading dose ([1]; subject 9, infant): 2.3 µg/mL
- Cmax LD, maximum concentration after loading dose ([1]; subject 9, infant): 7100 ng/mL
- C24 LD, trough (24 h) concentration after the loading dose ([1]; subject 10, infant): 2.4 µg/mL
- Cmax LD, maximum concentration after loading dose ([1]; subject 10, infant): 5000 ng/mL
- C24 LD, trough (24 h) concentration after the loading dose ([1]; subject 11, infant): 1.9 µg/mL
- Cmax LD, maximum concentration after loading dose ([1]; subject 11, infant): 6800 ng/mL
- subjects who experienced at least one adverse event ([2]; eight out of 15 subjects, neonates and infants): 53%
- maximum bilirubin level during study drug administration ([2]; other infant with worsening hyperbilirubinemia, baseline 9.1 mg/dL): 10.4 mg/dL
- AUCss of older children and adults ([3]; older children (1.5 mg/kg/day) and adults (100 mg/day)): 100000 ng·h/mL
- half life in other pediatric patients ([3]; other pediatric patients): 20 to 24 h
- hepatic metabolism [4, 11]: lacks significant hepatic metabolism
- degradation in the blood [4]: undergoes chemical degradation in the blood
- renal clearance [4]: not renally cleared
- metabolism by the cytochrome P450 enzymatic system [5]: not metabolized by the cytochrome P450 enzymatic system
